Paper PMC7196279 (Biomedicine & pharmacotherapy = Biomedecine & …, 2020)
Like-named read-outs stand apart in the source and are kept apart here. Bridges are numbered along the chain shown (N, C = ends). Where no end group is shown, it is not given here.

Columns and labels:
[1] = system: Ca^2+-activated K^+ channels; type: cell-based, Chinese hamster; conditions: mOT receptor CHO cells, inhibitor pretreatment
[2] = system: Ca^2+-activated K^+ channels; type: cell-based, Chinese hamster; conditions: tOT receptor CHO cells; for inhibition of AVP induced hyperpolarization / inhibition of Leu^8-OT induced hyperpolarization / inhibition of Pro^8-OT induced hyperpolarization: inhibitor pretreatment
Procedure, shortened: (§1)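 Receptor-expressing CHO-K1 cells were loaded with FMP Blue in Locke's buffer (pH 7.4) at 37 °C for 35 min. Paxilline, TRAM-34 and/or apamin were then added, followed by 10 min more incubation. Baseline was read for 60 s, then log concentrations of agonist were added and ex 530/em 565 nm was read every 2 s for 200 s. NS-1619 or SKA-31 stimulation followed paxilline (30 μM) or TRAM-34 pretreatment respectively. Response was FMIN − F0. N = 3 experiments, 10 replicates per dose.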

[3] = system: Ca^2+-activated K^+ channels; conditions: hOT receptor CHO cells, cited from earlier work
[4] = system: Ca^2+-activated K^+ channels; type: cell-based, Chinese hamster; conditions: qOT receptor CHO cells; for inhibition of AVP induced hyperpolarization / inhibition of Leu^8-OT induced hyperpolarization / inhibition of Pro^8-OT induced hyperpolarization: inhibitor pretreatment
Procedure, shortened: as §1

[5] = system: Ca^2+-activated K^+ channels; conditions: mOT receptor CHO cells, cited from earlier work
[6] = system: Ca^2+-activated K^+ channels; type: cell-based, Chinese hamster; conditions: hOT receptor CHO cells, inhibitor pretreatment
[7] = system: sarco/endoplasmic reticulum calcium ATPase (SERCA); type: cell-based; conditions: all four lines, thapsigargin pretreatment 1 μM final concentration
Procedure, shortened: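 Fluo-3 AM-loaded cells (60 min, 37 °C) were washed four times and treated with thapsigargin (1 μM final) for 5 min. The Ca2+ mobilization assay was then run with agonist concentration series, with untreated controls in parallel on the same plates. The Fluo-3 read was FMAX − F0. N = 3 experiments, five replicates per dose.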

[8] = system: sarco/endoplasmic reticulum calcium ATPase (SERCA); type: cell-based; conditions: all four OT receptor cell lines, thapsigargin pretreatment
Procedure, shortened: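 Cells were incubated with FMP Blue in Locke's buffer at 37 °C for 40 min. Thapsigargin was added, followed by 5 min more incubation. The membrane potential assay was then run with agonist concentration series. Fluorescence was read at ex 530/em 565 nm every 2 s for 200 s after a 60 s baseline. Response was FMIN − F0.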

[9] = target: T1, macaque oxytocin receptor (qOTR) (Macaca mulatta, UniProt P56494); experiment: Ca2+ mobilization assay; type: cell-based
T1 sequence (P56494 1-389): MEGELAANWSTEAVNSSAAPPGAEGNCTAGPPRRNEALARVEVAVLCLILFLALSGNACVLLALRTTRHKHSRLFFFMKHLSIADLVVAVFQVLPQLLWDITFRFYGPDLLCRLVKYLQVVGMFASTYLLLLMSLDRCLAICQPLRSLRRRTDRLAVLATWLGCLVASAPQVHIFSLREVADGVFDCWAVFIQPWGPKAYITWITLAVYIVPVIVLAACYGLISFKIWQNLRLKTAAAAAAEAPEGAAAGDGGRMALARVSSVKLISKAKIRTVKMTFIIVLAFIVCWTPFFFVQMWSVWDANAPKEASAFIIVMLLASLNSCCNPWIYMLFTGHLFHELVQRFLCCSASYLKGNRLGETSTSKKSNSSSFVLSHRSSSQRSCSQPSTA

[10] = target: Human Kappa-opioid (κO) receptor (Homo sapiens, UniProt P41145); experiment: Membrane potential assay in κOR-CHO cells; type: cell-based; conditions: κOR-CHO cells pretreated with pertussis toxin
Gi/o = type: cell-based; conditions: PTX 150 ng/ml

Chain of Human Kappa-opioid (κO) receptor (P41145 whole entry): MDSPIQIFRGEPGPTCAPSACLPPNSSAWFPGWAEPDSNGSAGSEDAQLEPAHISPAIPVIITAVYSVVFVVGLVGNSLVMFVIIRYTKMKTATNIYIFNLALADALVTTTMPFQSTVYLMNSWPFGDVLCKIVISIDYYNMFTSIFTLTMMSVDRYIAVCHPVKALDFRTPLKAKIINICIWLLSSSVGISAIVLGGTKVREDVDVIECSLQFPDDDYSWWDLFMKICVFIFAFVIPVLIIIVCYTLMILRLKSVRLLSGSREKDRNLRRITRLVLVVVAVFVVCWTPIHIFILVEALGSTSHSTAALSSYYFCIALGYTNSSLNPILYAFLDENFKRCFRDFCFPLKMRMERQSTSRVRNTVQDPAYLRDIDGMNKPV

Compound: CC(C)(O)[C@H]1O[C@H]2CC[C@@]3(C)[C@@](O)(CC[C@H]4Cc5c([nH]c6ccccc56)[C@@]43C)C2=CC1=O [paxilline]
- inhibition of AVP induced hyperpolarization [1]: 20%
- block of NS-1619 evoked hyperpolarization ([2]; 30 μM paxilline): 80%
- inhibition of AVP induced hyperpolarization [2]: 13%
- inhibition of Leu^8-OT induced hyperpolarization [2]: 38%
- inhibition of Pro^8-OT induced hyperpolarization [2]: 39%
- effect on BKCa activator NS-1619 response [3]: inhibited
- block of NS-1619 evoked hyperpolarization ([4]; 30 μM paxilline): 72%
- inhibition of AVP induced hyperpolarization [4]: 20%
- inhibition of Leu^8-OT induced hyperpolarization [4]: 46%
- inhibition of Pro^8-OT induced hyperpolarization [4]: 35%
- effect on BKCa activator NS-1619 response [5]: inhibited
- inhibition of AVP induced hyperpolarization [6]: 52%

Compound: apamin: selective inhibitor of SKCa channels (CNCKAPETALCARRCQQH-NH2; disulfide 1-11, 3-15; UniProt P01500 28-45, looked up)
- inhibition of AVP induced hyperpolarization [1]: did not significantly affect
- inhibition of AVP induced hyperpolarization ([1]; listed as Apamin): ≤ 15%
- inhibition of AVP induced hyperpolarization [2]: did not significantly affect
- inhibition of Leu^8-OT induced hyperpolarization [2]: ≤ 15%
- inhibition of Pro^8-OT induced hyperpolarization [2]: ≤ 15%
- inhibition of AVP induced hyperpolarization ([2]; listed as Apamin): ≤ 15%
- contribution to (inhibition of) Leu^8-OT induced membrane hyperpolarization ([3]; apamin pretreatment): ≤ 15%
- contribution to (inhibition of) Pro^8-OT induced membrane hyperpolarization ([3]; apamin pretreatment): ≤ 15%
- inhibition of AVP induced hyperpolarization [4]: did not significantly affect
- inhibition of Leu^8-OT induced hyperpolarization [4]: ≤ 15%
- inhibition of Pro^8-OT induced hyperpolarization [4]: ≤ 15%
- inhibition of AVP induced hyperpolarization ([4]; listed as Apamin): ≤ 15%
- contribution to (inhibition of) Leu^8-OT induced membrane hyperpolarization ([5]; apamin pretreatment): ≤ 15%
- contribution to (inhibition of) Pro^8-OT induced membrane hyperpolarization ([5]; apamin pretreatment): ≤ 15%
- inhibition of AVP induced hyperpolarization [6]: did not significantly affect
- inhibition of AVP induced hyperpolarization ([6]; listed as Apamin): ≤ 15%

Compound: C/C=C(/C)C(=O)O[C@H]1C(C)=C2[C@H]([C@@H]1OC(=O)CCCCCCC)[C@@](C)(OC(C)=O)C[C@H](OC(=O)CCC)[C@@]1(O)[C@H]2OC(=O)[C@@]1(C)O [thapsigargin]
- effect on AVP and OT-analog evoked increases in Ca2+ [7]: blocked
- effect on hyperpolarization produced by AVP, Leu^8-OT, and Pro^8-OT [8]: eliminated

Compound: Clc1ccccc1C(c1ccccc1)(c1ccccc1)n1cccn1 [TRAM-34]
- inhibition of AVP induced hyperpolarization [1]: 33%
- inhibition of SKA-31 hyperpolarization ([2]; 300 nM TRAM-34 pretreatment): 78%
- inhibition of AVP induced hyperpolarization [2]: 25%
- inhibition of Leu^8-OT induced hyperpolarization [2]: 38%
- inhibition of Pro^8-OT induced hyperpolarization [2]: 37%
- effect on hyperpolarizing response to KCa3.1 channel opener SKA31 [3]: inhibited
- inhibition of SKA-31 hyperpolarization ([4]; 300 nM TRAM-34 pretreatment): 92%
- effect on hyperpolarizing response to KCa3.1 channel opener SKA31 [5]: inhibited
- inhibition of AVP induced hyperpolarization [6]: 61%

Compound: NC(=O)CC[C@@H]1NC(=O)[C@H](Cc2ccccc2)NC(=O)[C@H](Cc2ccc(O)cc2)NC(=O)[C@@H](N)CSSC[C@@H](C(=O)N2CCC[C@H]2C(=O)N[C@@H](CCCN=C(N)N)C(=O)NCC(N)=O)NC(=O)[C@H](CC(N)=O)NC1=O [AVP, arginine vasopressin]
- EC50 [9]: 0.0498 µM

Compound: Pertussis toxin
- effect on DynorphinA1-13-NH2 hyperpolarizing response [10]: abolished
- effect on AVP induced hyperpolarization (Gi/o; any of the four cell lines (mOTR, tOTR, qOTR, hOTR)): did not inhibit
- effect on Leu^8-OT induced hyperpolarization (Gi/o; tOT or qOT receptor cell lines): did not inhibit
- effect on Pro^8-OT induced hyperpolarization (Gi/o; tOT or qOT receptor cell lines): did not inhibit
